Results of several laboratories.
Protocols differ between the studies behind these lines.
Target: Cytochrome P450 2D6 (CYP2D6, Homo sapiens, UniProt P10635)
Effect on: enzyme activity
Action: inhibitor

SMILES	method	host	medium	time	pH	quantity	value
C[C@@H](c1ccc2nccn2c1)n1nnc2ncc(-c3cnn(C)c3)nc21		human	liver microsomes		pH 7.4	IC50	24 µM
NS(=O)(=O)NCCNc1nonc1C(=NO)Nc1ccc(F)c(Br)c1	fluorescence					IC50	> 10 µM
Nc1nc(N)c2nc(C(=O)NCc3cccc(C(F)(F)F)c3)cnc2n1	luciferase					IC50	0.251 µM
CC1=CC(=O)C(C(C)C)=CC1=O	fluorescence				pH 7.4	IC50	282 µM
Cc1coc([C@H]2C[C@H]3[C@@H](CF)SC(N)=N[C@@]3(c3ccc(F)cc3F)CO2)n1		human	liver microsomes		pH 7.4	IC50	> 30 µM
Cc1cc(C)c2c(c1)[C@@H](N(Cc1cc(C(F)(F)F)cc(C(F)(F)F)c1)c1nnn(C)n1)CCCN2C[C@H]1CC[C@H](C(=O)O)CC1		human	liver microsomes		pH 7.4	Ki	2100 nM
Cc1cc2c(F)c(Oc3ncnn4cc(OC[C@@H](C)O)c(C)c34)ccc2[nH]1	fluorescence			15 min		IC50	34.7 µM
Cc1cc([C@H]2C[C@H]3[C@@H](CF)SC(N)=N[C@@]3(c3ccc(F)cc3F)CO2)on1		human	liver microsomes		pH 7.4	IC50	> 30 µM
CCOC(=O)C1CCN(C(=O)c2ccc(N(CC)Cc3cnc4nc(N)nc(N)c4n3)cc2)CC1	luciferase					IC50	51.3 µM
COc1ccc2c(Cc3ccccc3F)c3n(c(=O)c2c1OC)CCc1cc2c(cc1-3)OCO2						IC50	> 10 µM
Nc1nc(N)c2nc(C(=O)NCc3ccccc3)cnc2n1	luciferase					IC50	0.204 µM
COc1ccn2c(Nc3ccccc3F)c(-c3ccncn3)nc2c1						IC50	2.3 µM
